CHRM5 agonist = human M5 muscarinic receptor agonists, primary screen, CHO-K1 cells, Fluo-8 calcium fluorescence; Muscarinic acetylcholine receptor M5 (Homo sapiens), P08912; CHO-K1 hM5 cells; 0% DMSO wells, 100% maximal acetylcholine response; activation, % at 3 µM; actives 0.19% (n = 360,000); AID 624037, 2012;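 active = activation above the run's mean over test compounds plus 3 SD, cut at about 23% in these data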;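 note: signal is peak over basal fluorescence ratio across the kinetic read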
M4 ag = human M4 muscarinic receptor agonists, primary screen, CHO-K1 cells, Fluo-8 calcium fluorescence | Muscarinic acetylcholine receptor M4 (Homo sapiens), P08173 | activation, % at 3 µM | CHO-K1 hM4/Gqi5; vehicle 0%, full acetylcholine response 100% | actives 0.14% (n = 360,000);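 active = activation above the run mean over all test wells plus 3 SD, cut at about 32% in these data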;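 note: peak over basal fluorescence ratio per well then scaled between controls; 0% = DMSO wells and 100% = acetylcholine at EC100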
Target sequence (P08173 whole entry, looked up): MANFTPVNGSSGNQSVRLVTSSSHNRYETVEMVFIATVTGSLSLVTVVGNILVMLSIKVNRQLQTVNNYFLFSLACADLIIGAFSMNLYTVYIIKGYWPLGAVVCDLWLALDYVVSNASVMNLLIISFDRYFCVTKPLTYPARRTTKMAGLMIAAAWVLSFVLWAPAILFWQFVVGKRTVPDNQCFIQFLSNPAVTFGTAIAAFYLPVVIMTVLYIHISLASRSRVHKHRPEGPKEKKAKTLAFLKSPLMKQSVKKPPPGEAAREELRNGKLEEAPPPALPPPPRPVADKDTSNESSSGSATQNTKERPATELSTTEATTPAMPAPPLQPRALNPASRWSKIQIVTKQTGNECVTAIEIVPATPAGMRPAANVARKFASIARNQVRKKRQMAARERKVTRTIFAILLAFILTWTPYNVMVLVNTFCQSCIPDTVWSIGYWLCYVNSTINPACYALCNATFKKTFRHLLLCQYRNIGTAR
M5 PAM = human M5 muscarinic receptor positive allosteric modulators, primary screen, CHO-K1 cells, Fluo-8 calcium fluorescence; Muscarinic acetylcholine receptor M5 (Homo sapiens), P08912; CHO-K1 hM5, ACh EC20 PAM; 0% = ACh EC20, 100% = ACh EC100; activation, % at 3 µM; actives 0.3% (n = 360,000); AID 624038, 2012;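 active = activation above the run cutoff, the mean activation of all test compounds plus 3 SD, cut at about 18% in these data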
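Assay system – human M5 receptor in CHO-K1 cells · Read-out – % activation, ACh-normalized · Technique – Fluo-8 calcium fluorescence · Dosing – single-point, 3 µM nominal · Incubation – Fluo-8 loading 80 min at 37 °C plus 30 min room temperature · Repeats – singlicate, one well per test compound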
CHRM5 antagonist = human M5 muscarinic receptor antagonists, primary screen, CHO cells, Fluo-8 calcium fluorescence; CHO-hM5 cells, ACh EC80; inhibition, % at 3 µM; actives 0.59% (n = 360,000); AID 624040, 2012;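 active = inhibition above a per-plate cutoff, the mean of that plate's test compounds plus 3 SD, cut at about 27% in these data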;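 note: 0% = acetylcholine EC80 with DMSO and 100% = DMSO without agonist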
M4 PAM = human M4 muscarinic receptor positive allosteric modulators, primary screen, CHO-K1 cells, Fluo-8 calcium fluorescence; Muscarinic acetylcholine receptor M4 (Homo sapiens), P08173; CHO-K1 hM4/Gqi5, ACh EC20; 0% = ACh EC20, 100% = maximal ACh; activation, % at 3 µM; actives 0.4% (n = 360,000); AID 624126, 2012;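 active = activation above its plate's cutoff, the mean activation of sample wells plus 3 SD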
CHRM4 antagonist = human M4 muscarinic receptor antagonists, primary screen, CHO cells, Fluo-8 calcium fluorescence. inhibition, % at 3 µM. actives 0.73% (n = 360,000). CHO-hM4 cells, ACh EC80. AID 624125, 2012;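 active = inhibition above its plate's cutoff, the mean inhibition of sample wells plus 3 SD, cut at about 27% in these data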;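 note: 0% = acetylcholine EC80 with DMSO and 100% = DMSO without agonist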
* marks the source's active call; other numbers are inactive results. This is a sample that favours compounds with a hit; in the whole collection about 1.8% have one here.

How did CN(C)C(=O)CCc1ccc2c3c([nH]c2c1)[C@]1(C)[C@@H](C(=O)N2CCCCC2)C[C@H](CC(=O)NCC24CC5CC(CC(C5)C2)C4)C(=O)N1CC3 do in these assays?
CHRM5 agonist: 2.5; M4 ag: 6.5; M5 PAM: 1.4; CHRM5 antagonist: 5.0; M4 PAM: 1.1; CHRM4 antagonist: 0.4

Results for CC(=O)OCC(=O)N1N=C(c2ccc3ccccc3c2)CC1c1ccccc1 (centres undefined) ?
CHRM5 agonist: 2.4; M4 ag: 2.0; M5 PAM: 2.8; CHRM5 antagonist: -10.4; M4 PAM: 3.1; CHRM4 antagonist: -5.2

How did COc1ccc(S(=O)(=O)N2CCCC(C(=O)NCCN3CCOCC3)C2)cc1C (centres undefined) do in these assays?
CHRM5 agonist: -2.4; M4 ag: -1.2; M5 PAM: 4.9; CHRM5 antagonist: 3.4; M4 PAM: 0.2; CHRM4 antagonist: -5.1

Results for O=C(c1ccccc1)N1CCN=C1SCc1ccc([N+](=O)[O-])cc1 ?
CHRM5 agonist: -6.3; M4 ag: 0.1; M5 PAM: -9.3; CHRM5 antagonist: 4.4; M4 PAM: -15.9; CHRM4 antagonist: 28.9*

Results for O=S(=O)(/N=S1\CC=CCN1S(=O)(=O)c1ccccc1)c1ccccc1 (centres undefined) ?
CHRM5 agonist: 34.2*; M4 ag: 60.5*; M5 PAM: 3.0; CHRM5 antagonist: 13.9; M4 PAM: -5.9; CHRM4 antagonist: 13.5

What do the screens show for `CCCCN(CCCC)c1ccc(C(=O)c2ccccc2C(=O)O)c(O)c1`?
CHRM5 agonist: 10.4; M4 ag: 34.2*; M5 PAM: -2.0; CHRM5 antagonist: 2.6; M4 PAM: -25.9; CHRM4 antagonist: 21.3

What do the screens show for `Cc1ccc2c(c1)[C@H]1[C@H](CO2)[C@H](c2ccccc2)[C@]2(C)C(=O)N(Cc3ccc(F)cc3)CC(=O)N12`?
CHRM5 agonist: 24.4*; M4 ag: 12.0; M5 PAM: -3.4; CHRM5 antagonist: 13.0; M4 PAM: -8.0; CHRM4 antagonist: 16.4

What do the screens show for `O=C(c1ccc(Br)s1)N1CCc2ccccc2C1`?
CHRM5 agonist: -6.7; M4 ag: 1.3; M5 PAM: 19.1*; CHRM5 antagonist: -3.8; M4 PAM: 2.9; CHRM4 antagonist: -2.2

How did COc1cccc2c1C(=O)c1c(O)c3c(c(O)c1C2=O)C[C@@](O)(C(=O)CO)C[C@@H]3O[C@H]1C[C@H](N)[C@H](O)[C@H](C)O1 do in these assays?
CHRM5 agonist: 8.4; M4 ag: 14.7; M5 PAM: -10.6; CHRM5 antagonist: 15.1; M4 PAM: -7.5; CHRM4 antagonist: 6.0

Results for CC(C)c1ccc(C2c3[nH]c4ccccc4c3C[C@H]3C(=O)N(c4ccccc4C(=O)N4CCC(C(=O)O)CC4)C(=O)N23)cc1 (some centres undefined) ?
CHRM5 agonist: 1.2; M4 ag: 0.6; M5 PAM: -0.8; CHRM5 antagonist: 3.9; M4 PAM: 3.7; CHRM4 antagonist: -10.6

How did CN1CCCC(CC2c3ccccc3Sc3ccccc32)C1 (centres undefined) do in these assays?
CHRM5 agonist: 1.8; M4 ag: 11.3; M5 PAM: -18.5; CHRM5 antagonist: 99.0*; M4 PAM: -18.4; CHRM4 antagonist: 99.3*

How did CCCC(=O)N1CCN(c2ccc([N+](=O)[O-])c(NC(C)c3ccccc3)c2)CC1 (centres undefined) do in these assays?
CHRM5 agonist: -1.4; M4 ag: -3.5; M5 PAM: 4.9; CHRM5 antagonist: -7.0; M4 PAM: 13.5; CHRM4 antagonist: -7.3

What do the screens show for `O=[N+]([O-])c1ccccc1CNc1ccc(F)c(Cl)c1`?
CHRM5 agonist: -2.2; M4 ag: 0.2; M5 PAM: -7.0; CHRM5 antagonist: 13.5; M4 PAM: -2.1; CHRM4 antagonist: 1.1

Results for CCCCN(C(=O)c1cc2ccccc2o1)c1c(N)n(CCCC)c(=O)[nH]c1=O ?
CHRM5 agonist: -3.6; M4 ag: 1.4; M5 PAM: 4.0; CHRM5 antagonist: -1.0; M4 PAM: 3.7; CHRM4 antagonist: -6.9

How did CCC(C)(C#CCN1CCCCC1)OCCC#N (centres undefined) do in these assays?
CHRM5 agonist: -8.2; M4 ag: 0.3; M5 PAM: -17.9; CHRM5 antagonist: 60.3*; M4 PAM: -16.3; CHRM4 antagonist: 47.1*

Results for O=C(NC(NC(=S)Nc1cccc(Cl)c1)C(Cl)(Cl)Cl)OCc1ccccc1 (centres undefined) ?
CHRM5 agonist: 8.9; M4 ag: 22.7; M5 PAM: -21.3; CHRM5 antagonist: 26.9*; M4 PAM: -14.6; CHRM4 antagonist: 17.1

What do the screens show for `CC1(c2ccc(OC(F)F)cc2)NC(=O)N(CC(=O)NC2CCCCC2)C1=O` (centres undefined)?
CHRM5 agonist: 5.5; M4 ag: 7.2; M5 PAM: -6.9; CHRM5 antagonist: 8.1; M4 PAM: 16.9; CHRM4 antagonist: -8.2

How did CC(=O)c1c(C)[nH]c(C(=O)COc2cc(C)ccc2C(C)C)c1C do in these assays?
CHRM5 agonist: 3.7; M4 ag: 15.7; M5 PAM: -18.5; CHRM5 antagonist: 40.5*; M4 PAM: -8.2; CHRM4 antagonist: 39.0*

How did COc1cc(NC(=O)c2ccc(NC3=NC4CS(=O)(=O)CC4S3)cc2)cc(OC)c1OC (centres undefined) do in these assays?
CHRM5 agonist: 1.3; M4 ag: 12.1; M5 PAM: -8.2; CHRM5 antagonist: 6.0; M4 PAM: -3.6; CHRM4 antagonist: -19.9

Results for O=C(Nc1ccc(Cl)c(Cl)c1)O/N=C/c1ccncc1 ?
CHRM5 agonist: 7.5; M4 ag: 14.1; M5 PAM: -15.8; CHRM5 antagonist: 31.6*; M4 PAM: -18.4; CHRM4 antagonist: 14.4

Results for CCOc1ccc(NC(=NCc2ccc3c(c2)OCO3)SC2CC(=O)N(c3ccccc3)C2=O)cc1 (centres undefined) ?
CHRM5 agonist: -0.6; M4 ag: 0.1; M5 PAM: 4.4; CHRM5 antagonist: -2.1; M4 PAM: 1.2; CHRM4 antagonist: -4.4

How did Cc1ccc(OCCCCNC(C)(C)C)c([N+](=O)[O-])c1 do in these assays?
CHRM5 agonist: -5.2; M4 ag: 3.1; M5 PAM: -10.4; CHRM5 antagonist: 27.1*; M4 PAM: 13.1; CHRM4 antagonist: -2.6

What do the screens show for `COc1ccc(Cl)cc1NC(=O)CN(C)C(=O)c1cn2ccccc2n1`?
CHRM5 agonist: 5.0; M4 ag: 3.6; M5 PAM: -4.1; CHRM5 antagonist: -3.2; M4 PAM: 4.3; CHRM4 antagonist: -0.8

How did Cc1cccc(NC(=O)CN2C(=O)NC3(CCCCCCC3)C2=O)c1C do in these assays?
CHRM5 agonist: 3.1; M4 ag: 0.9; M5 PAM: 2.7; CHRM5 antagonist: 20.6; M4 PAM: 1.2; CHRM4 antagonist: -5.8

High-throughput results (PubChem)
